This is an account of results in ChEMBL document CHEMBL4354843, “Structure-Based Design of a Potent and Selective Covalent Inhibitor for SRC Kinase That Targets a P-Loop Cysteine” (J Med Chem, 2020).

Each structure is given as a SMILES string.

Test [1] deals with Tyrosine-protein kinase ABL1 (Homo sapiens), P00519 [F317L]. In words: Binding affinity to human non-phosphorylated ABL1 F317L mutant (S229 to K512 residues) expressed in mammalian expression system assessed as residual binding level at 1 uM by Kinomescan method relative to control. Put shortly:
(§1)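 KinomeScan active site-directed competition binding panel (468 kinases), compound tested at 1 μM. Result expressed as remaining kinase signal versus DMSO control (percent of control).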

Test [2] has as its target 5'-AMP-activated protein kinase catalytic subunit alpha-2 (Homo sapiens) (UniProt P54646). In words: Binding affinity to wild-type human partial length AMPK alpha2 (M1 to E306 residues) expressed in bacterial expression system assessed as residual binding level at 1 uM by Kinomescan method relative to control.
Test [3] addresses Tyrosine-protein kinase BTK (Homo sapiens) (UniProt Q06187). As to the kind of experiment: Binding affinity to wild-type human full length BTK (M1 to S659 residues) expressed in mammalian expression system assessed as residual binding level at 1 uM by Kinomescan method relative to control. In outline: (§2)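 KinomeScan, an active site-directed competition binding panel of 468 kinases. The test compound was at 1 μM. The readout is remaining kinase binding as a percentage of the DMSO control. Scores above 35% were treated as weak binding and not listed.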

The target in test [4] is CDK4/Cyclin D3 (Homo sapiens) (UniProt P11802+P30281). As to the kind of experiment: Binding affinity to wild-type human full length CDK4/cyclinD3 (M1 to E303 residues) expressed in mammalian expression system assessed as residual binding level at 1 uM by Kinomescan method relative to control. Put shortly: (§3)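 Active-site-directed KinomeScan competition binding panel covering 468 kinases, compound tested at 1 μM. Each readout is the kinase signal remaining with compound, expressed as a percentage of the DMSO control. […]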

Test [5] has as its target Cyclin-dependent kinase-like 1 (Homo sapiens) (UniProt Q00532). In words: Binding affinity to wild-type human full length CDKL1 (M1 to I358 residues) expressed in mammalian expression system assessed as residual binding level at 1 uM by Kinomescan method relative to control. In outline: as §2
Test [6] concerns the target Cyclin-dependent kinase-like 5 (Homo sapiens) (UniProt O76039). In words: Binding affinity to wild-type human partial length CDKL5 (M1 to S337 residues) expressed in mammalian expression system assessed as residual binding level at 1 uM by Kinomescan method relative to control.
Test [7] has as its target Dual specificity protein kinase CLK3 (Homo sapiens) (UniProt P49761). In words: Binding affinity to wild-type human full length CLK3 (M1 to R490 residues) expressed in bacterial expression system assessed as residual binding level at 1 uM by Kinomescan method relative to control. Put shortly:
as §3

Test [8] addresses Death-associated protein kinase 2 (Homo sapiens) (UniProt Q9UIK4). As to the kind of experiment: Binding affinity to wild-type human full length DAPK2 (M1 to S370 residues) expressed in bacterial expression system assessed as residual binding level at 1 uM by Kinomescan method relative to control. Put shortly: as §3
Test [9] relates to Epidermal growth factor receptor (Homo sapiens), P00533 [UNDEFINED MUTATION]. As to the kind of experiment: Binding affinity to human partial length EGFR E746-A750del mutant expressed in bacterial expression system assessed as residual binding level at 1 uM by Kinomescan method relative to control. Put shortly:
as §1

Test [10] concerns Epidermal growth factor receptor (Homo sapiens), P00533 [L861Q]. In words: Binding affinity to human partial length EGFR L861Q mutant (R669 to V1011 residues) expressed in bacterial expression system assessed as residual binding level at 1 uM by Kinomescan method relative to control. Put shortly:
as §1

The target of test [11] is Serine/threonine-protein kinase Nek4 (Homo sapiens) (UniProt P51957). As to the kind of experiment: Binding affinity to wild-type human full length NEK4 (M1 to F841 residues) expressed in mammalian expression system assessed as residual binding level at 1 uM by Kinomescan method relative to control. In outline:
as §2

For test [12], the target named is Cyclin-dependent kinase 15 (Homo sapiens) (UniProt Q96Q40). As to the kind of experiment: Binding affinity to wild-type human full length PFTAIRE2 (M1 to W384 residues) expressed in bacterial expression system assessed as residual binding level at 1 uM by Kinomescan method relative to control. In outline:
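Active-site-directed competition binding panel (KinomeScan) covering 468 kinases. Test agent was screened at 1 μM. The read-out is the remaining kinase signal expressed relative to a DMSO control. Scores above 35%, taken as weak binding, were not reported.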

Test [13] addresses Phosphatidylinositol 4,5-bisphosphate 3-kinase catalytic subunit alpha isoform (Homo sapiens) (UniProt P42336). As to the kind of experiment: Binding affinity to wild-type human partial length PIK3CA (R108 to N1068 residues) expressed in mammalian expression system assessed as residual binding level at 1 uM by Kinomescan method relative to control.
Test [14] deals with Proto-oncogene tyrosine-protein kinase receptor Ret (Homo sapiens), P07949 [V804M]. In words: Binding affinity to human partial length RET V804M mutant (E713 to D1014 residues) expressed in bacterial expression system assessed as residual binding level at 1 uM by Kinomescan method relative to control. Put shortly: as §1
Test [15] addresses Serine/threonine-protein kinase RIO1 (Homo sapiens) (UniProt Q9BRS2). As to the kind of experiment: Binding affinity to wild-type human full length RIOK1 (M1 to K568 residues) expressed in bacterial expression system assessed as residual binding level at 1 uM by Kinomescan method relative to control. Put shortly: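 Active-site-directed competition binding screen across a 468-kinase panel, run with the test compound at 1 μM. The read-out is the kinase signal remaining relative to a DMSO control, reported as a percentage. […]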

Test [16] has as its target Receptor-interacting serine/threonine-protein kinase 2 (Homo sapiens) (UniProt O43353). As to the kind of experiment: Binding affinity to wild-type human partial length RIPK2 (M1 to K310 residues) expressed in bacterial expression system assessed as residual binding level at 1 uM by Kinomescan method relative to control.
The target in test [17] is TGF-beta receptor type-1 (Homo sapiens) (UniProt P36897). In words: Binding affinity to wild-type human partial length TGFBR1 (D179 to M503 residues) expressed in bacterial expression system assessed as residual binding level at 1 uM by Kinomescan method relative to control.
Test [18] concerns the target Tyrosine-protein kinase TXK (Homo sapiens) (UniProt P42681). As to the kind of experiment: Binding affinity to wild-type human partial length TXK (L238 to W527 residues) expressed in bacterial expression system assessed as residual binding level at 1 uM by Kinomescan method relative to control. Put shortly:
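Active site-directed competition binding panel (KinomeScan, 468 kinases). Test compound at 1 μM. Read-out is kinase binding remaining versus DMSO control, expressed as percent of control. Scores above 35% are treated as weak binding.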

The target of test [19] is Serine/threonine-protein kinase WNK3 (Homo sapiens) (UniProt Q9BYP7). In words: Binding affinity to wild-type human partial length WNK3 (M1 to D434 residues) expressed in mammalian expression system assessed as residual binding level at 1 uM by Kinomescan method relative to control.

Tyrosine-protein kinase TXK (Homo sapiens), sequence (P42681 whole entry, the tested form may be a part): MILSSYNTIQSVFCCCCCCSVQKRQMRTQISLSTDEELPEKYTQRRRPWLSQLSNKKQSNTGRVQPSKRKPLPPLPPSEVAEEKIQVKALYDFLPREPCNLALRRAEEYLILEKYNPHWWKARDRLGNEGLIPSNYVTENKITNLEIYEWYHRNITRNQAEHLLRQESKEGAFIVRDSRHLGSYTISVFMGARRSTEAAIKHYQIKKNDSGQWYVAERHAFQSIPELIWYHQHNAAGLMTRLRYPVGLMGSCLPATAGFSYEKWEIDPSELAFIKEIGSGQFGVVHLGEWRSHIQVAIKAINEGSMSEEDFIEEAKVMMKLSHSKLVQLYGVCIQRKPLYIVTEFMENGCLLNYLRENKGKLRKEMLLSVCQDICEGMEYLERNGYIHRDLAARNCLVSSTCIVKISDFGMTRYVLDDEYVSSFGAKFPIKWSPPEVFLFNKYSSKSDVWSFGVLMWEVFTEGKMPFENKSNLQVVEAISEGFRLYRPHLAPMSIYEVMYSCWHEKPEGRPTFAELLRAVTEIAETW
Death-associated protein kinase 2 (Homo sapiens), sequence (Q9UIK4 whole entry, looked up, the tested form may be a part): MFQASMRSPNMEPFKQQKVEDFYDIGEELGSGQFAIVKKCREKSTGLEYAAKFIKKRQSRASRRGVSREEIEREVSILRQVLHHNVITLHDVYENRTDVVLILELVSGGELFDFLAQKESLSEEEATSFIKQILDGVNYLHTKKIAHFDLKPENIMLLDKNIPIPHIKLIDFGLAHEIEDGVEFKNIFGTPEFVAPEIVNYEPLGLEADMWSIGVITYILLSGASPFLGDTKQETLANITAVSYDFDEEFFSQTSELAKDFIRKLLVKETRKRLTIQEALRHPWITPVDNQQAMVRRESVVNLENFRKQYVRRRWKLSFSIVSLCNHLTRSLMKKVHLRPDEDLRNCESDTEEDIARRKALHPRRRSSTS
Tyrosine-protein kinase ABL1 (Homo sapiens), P00519 [F317L], sequence (P00519 whole entry F317L, the tested form may be a part): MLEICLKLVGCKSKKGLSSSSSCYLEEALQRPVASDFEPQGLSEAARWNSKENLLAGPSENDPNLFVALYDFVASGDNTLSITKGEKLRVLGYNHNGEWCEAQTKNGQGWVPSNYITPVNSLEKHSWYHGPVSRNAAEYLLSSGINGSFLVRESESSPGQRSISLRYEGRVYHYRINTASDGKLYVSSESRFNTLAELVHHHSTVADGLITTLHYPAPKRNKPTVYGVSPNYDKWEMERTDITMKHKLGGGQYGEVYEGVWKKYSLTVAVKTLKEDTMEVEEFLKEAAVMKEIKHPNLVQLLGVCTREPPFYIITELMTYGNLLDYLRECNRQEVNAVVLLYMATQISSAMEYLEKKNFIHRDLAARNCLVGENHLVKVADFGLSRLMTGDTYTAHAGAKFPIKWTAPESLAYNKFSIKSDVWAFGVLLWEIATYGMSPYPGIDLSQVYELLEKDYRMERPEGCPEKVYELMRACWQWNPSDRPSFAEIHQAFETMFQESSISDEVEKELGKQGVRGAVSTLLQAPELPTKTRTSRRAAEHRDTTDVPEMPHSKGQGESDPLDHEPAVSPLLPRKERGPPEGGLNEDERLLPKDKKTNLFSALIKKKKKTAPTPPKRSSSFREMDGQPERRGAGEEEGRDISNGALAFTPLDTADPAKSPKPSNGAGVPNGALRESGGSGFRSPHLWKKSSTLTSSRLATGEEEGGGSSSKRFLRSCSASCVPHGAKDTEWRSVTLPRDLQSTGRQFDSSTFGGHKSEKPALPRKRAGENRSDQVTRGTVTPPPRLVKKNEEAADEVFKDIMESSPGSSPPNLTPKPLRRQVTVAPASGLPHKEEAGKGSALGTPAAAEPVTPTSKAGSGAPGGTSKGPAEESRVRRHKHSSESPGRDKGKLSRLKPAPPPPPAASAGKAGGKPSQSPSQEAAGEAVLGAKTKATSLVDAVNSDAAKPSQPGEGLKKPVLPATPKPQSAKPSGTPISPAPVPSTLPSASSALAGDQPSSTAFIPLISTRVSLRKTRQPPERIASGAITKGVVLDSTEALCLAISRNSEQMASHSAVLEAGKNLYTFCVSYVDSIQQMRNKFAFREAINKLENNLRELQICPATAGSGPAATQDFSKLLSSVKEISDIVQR
Serine/threonine-protein kinase Nek4 (Homo sapiens), sequence (P51957 whole entry, looked up, the tested form may be a part): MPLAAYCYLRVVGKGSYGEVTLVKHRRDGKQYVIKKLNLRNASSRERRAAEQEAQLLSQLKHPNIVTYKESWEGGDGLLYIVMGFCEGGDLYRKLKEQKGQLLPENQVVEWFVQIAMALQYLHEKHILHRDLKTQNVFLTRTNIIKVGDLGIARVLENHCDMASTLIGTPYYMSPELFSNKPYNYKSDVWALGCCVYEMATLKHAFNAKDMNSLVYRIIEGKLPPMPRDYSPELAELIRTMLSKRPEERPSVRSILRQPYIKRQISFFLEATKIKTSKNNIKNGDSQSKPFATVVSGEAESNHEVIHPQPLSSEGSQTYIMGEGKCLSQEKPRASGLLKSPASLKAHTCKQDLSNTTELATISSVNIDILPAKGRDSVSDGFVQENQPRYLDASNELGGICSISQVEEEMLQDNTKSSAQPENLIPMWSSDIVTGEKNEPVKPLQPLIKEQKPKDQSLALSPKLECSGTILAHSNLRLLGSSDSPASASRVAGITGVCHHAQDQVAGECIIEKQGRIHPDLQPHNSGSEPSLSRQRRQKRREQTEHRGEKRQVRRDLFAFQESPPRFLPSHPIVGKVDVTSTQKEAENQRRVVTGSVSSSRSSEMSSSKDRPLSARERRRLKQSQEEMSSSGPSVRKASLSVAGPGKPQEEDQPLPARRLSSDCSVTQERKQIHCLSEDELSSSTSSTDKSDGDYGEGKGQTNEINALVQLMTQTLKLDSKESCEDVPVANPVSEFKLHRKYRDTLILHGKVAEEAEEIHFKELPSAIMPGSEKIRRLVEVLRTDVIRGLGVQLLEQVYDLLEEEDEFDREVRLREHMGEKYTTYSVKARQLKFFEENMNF
Dual specificity protein kinase CLK3 (Homo sapiens), sequence (P49761 whole entry, looked up, the tested form may be a part): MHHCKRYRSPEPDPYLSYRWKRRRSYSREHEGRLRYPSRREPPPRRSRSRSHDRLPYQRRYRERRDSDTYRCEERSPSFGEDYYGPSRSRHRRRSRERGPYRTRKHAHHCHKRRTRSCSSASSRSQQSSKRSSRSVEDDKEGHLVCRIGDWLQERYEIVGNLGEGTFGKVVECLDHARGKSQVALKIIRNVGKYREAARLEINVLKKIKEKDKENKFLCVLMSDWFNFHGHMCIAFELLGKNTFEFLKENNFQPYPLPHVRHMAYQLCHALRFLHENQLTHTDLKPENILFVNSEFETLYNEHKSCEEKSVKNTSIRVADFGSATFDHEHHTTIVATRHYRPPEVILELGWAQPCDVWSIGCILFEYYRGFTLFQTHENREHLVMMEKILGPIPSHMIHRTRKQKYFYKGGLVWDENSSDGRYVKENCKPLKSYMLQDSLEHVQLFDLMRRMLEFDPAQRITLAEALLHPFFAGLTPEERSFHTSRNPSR
Receptor-interacting serine/threonine-protein kinase 2 (Homo sapiens), sequence (O43353 whole entry, the tested form may be a part): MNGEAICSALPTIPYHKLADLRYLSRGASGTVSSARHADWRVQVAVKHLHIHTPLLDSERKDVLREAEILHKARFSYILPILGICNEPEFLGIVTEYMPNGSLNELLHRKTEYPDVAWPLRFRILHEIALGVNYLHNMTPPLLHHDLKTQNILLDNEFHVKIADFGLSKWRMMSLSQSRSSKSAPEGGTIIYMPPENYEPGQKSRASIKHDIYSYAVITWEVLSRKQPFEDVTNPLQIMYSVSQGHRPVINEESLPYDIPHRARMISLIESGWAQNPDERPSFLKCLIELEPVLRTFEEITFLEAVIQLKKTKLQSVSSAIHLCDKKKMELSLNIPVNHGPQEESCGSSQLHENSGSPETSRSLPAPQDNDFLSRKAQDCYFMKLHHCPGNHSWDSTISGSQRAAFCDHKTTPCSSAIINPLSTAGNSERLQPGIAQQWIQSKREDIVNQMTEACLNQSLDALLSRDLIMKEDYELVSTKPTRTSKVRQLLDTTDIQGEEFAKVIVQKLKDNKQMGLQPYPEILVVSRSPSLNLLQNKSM
Phosphatidylinositol 4,5-bisphosphate 3-kinase catalytic subunit alpha isoform (Homo sapiens), sequence (P42336 whole entry, the tested form may be a part, canonical isoform): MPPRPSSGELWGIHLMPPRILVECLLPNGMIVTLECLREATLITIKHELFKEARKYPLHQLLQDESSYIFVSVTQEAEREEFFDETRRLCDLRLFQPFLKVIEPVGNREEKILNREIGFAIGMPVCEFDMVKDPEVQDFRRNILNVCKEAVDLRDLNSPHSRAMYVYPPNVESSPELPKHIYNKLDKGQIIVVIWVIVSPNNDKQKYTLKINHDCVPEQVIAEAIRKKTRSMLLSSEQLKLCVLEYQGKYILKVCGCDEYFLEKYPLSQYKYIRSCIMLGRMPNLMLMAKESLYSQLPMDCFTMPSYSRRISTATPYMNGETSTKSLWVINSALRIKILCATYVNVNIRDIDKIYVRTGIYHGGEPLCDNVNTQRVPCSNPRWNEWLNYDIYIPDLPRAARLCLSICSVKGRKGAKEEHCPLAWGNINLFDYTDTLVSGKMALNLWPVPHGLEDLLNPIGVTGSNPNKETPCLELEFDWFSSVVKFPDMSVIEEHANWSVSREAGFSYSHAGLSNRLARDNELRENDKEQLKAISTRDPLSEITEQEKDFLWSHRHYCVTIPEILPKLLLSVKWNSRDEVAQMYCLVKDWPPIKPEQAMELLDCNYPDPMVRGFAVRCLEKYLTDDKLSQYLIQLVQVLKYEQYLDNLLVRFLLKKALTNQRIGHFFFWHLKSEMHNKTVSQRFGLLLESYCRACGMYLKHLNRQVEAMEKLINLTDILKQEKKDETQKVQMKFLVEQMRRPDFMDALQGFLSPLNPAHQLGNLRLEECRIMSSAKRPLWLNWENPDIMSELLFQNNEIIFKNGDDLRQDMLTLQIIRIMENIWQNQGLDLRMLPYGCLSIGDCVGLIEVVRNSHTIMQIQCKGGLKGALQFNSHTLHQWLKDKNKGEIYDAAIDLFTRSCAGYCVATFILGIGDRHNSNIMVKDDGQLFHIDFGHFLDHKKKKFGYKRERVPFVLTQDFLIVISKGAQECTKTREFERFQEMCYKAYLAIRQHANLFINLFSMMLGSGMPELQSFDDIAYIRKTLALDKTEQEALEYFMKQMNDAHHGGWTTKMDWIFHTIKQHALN

As for `C=CC(=O)Nc1ccccc1Nc1nc(Nc2ccc(N3CCN(C)CC3)cc2)ncc1C(=O)Nc1c(C)cccc1Cl`, the Activity in [1] was 0.9%; in [2], 100%; in test [3], 0.1%; in test [4], 100%; in test [5] it was 72%; in test [6], 100%. The Activity in test [7] worked out at 100%; in test [8], 100%; in test [9] it was 67%; in [10] it was 55%; in test [11], 94%; in [12], 100%. For the same compound, the Activity in test [13] is 100%; in test [14] it was 100%; in [15], 100%; in [16], 100%; in [17], 100%; in test [18], 17%. Also, the Activity in [19] came out at 100%.
